Tests used:
[1] = folding enthalpy; higher = less favourable; fluorescence melt of hairpins on a sequencing array, two-state fit; conditions: sodium 0.088 M
Procedure, shortened: (§1)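 Bootstrapped two-state fits yielded melting temperature and folding enthalpy for library hairpins. Cy3 fluorescence, with annealed Cy3 and quencher oligos, was imaged on a sequenced MiSeq flow cell in 50 mM Na-HEPES pH 8.0, 25 mM NaCl in 2.5 °C steps up to 60 °C, and normalised to pre-quench Cy3 and to control constructs. Four replicates were combined by inverse variance, and fitted temperatures were raised by 9.35 °C to match UV melts.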

[2] = melting temperature; fluorescence melt of hairpins on a sequencing array, two-state fit, raised by 9.35 °C to match UV melts; conditions: sodium 0.088 M
Procedure, shortened: as §1

GATCTTAACAAGATC ((((((...))))))
folding enthalpy [1]: -31.9 kcal/mol | Tm [2]: 45.6 °C

CTGCGGAAACGCAG (((((....)))))
folding enthalpy [1]: -31.6 kcal/mol | Tm [2]: 61.8 °C

GGTCAAGGAAACTTGGCC ((.((((....)))).))
folding enthalpy [1]: -38.1 kcal/mol | Tm [2]: 52.8 °C

GGGGGCGAAAGCCTACCC ((((((....)))..)))
folding enthalpy [1]: -15 kcal/mol | Tm [2]: 49.8 °C

GCTATGCGAAAGCGTCGC ((.(.((....)).).))
folding enthalpy [1]: -18.1 kcal/mol | Tm [2]: 43.2 °C

TAGCGGAAACGCTA (((((....)))))
folding enthalpy [1]: -15.9 kcal/mol | Tm [2]: 54.3 °C

GTATAAGGAAACTTATAC (((((((....)))))))
folding enthalpy [1]: -30.9 kcal/mol | Tm [2]: 46 °C

GCGGTTACGAAAGTACGC (((..(((....))))))
folding enthalpy [1]: -26.7 kcal/mol | Tm [2]: 48.4 °C

GTTACCGGAAACGGCAAC (((.(((....))).)))
folding enthalpy [1]: -24.6 kcal/mol | Tm [2]: 44 °C

GATCTGGTAGCAGATC ((((((....))))))
folding enthalpy [1]: -36.6 kcal/mol | Tm [2]: 52.2 °C

GACTCACGAAAGTGGTC (((.(((....))))))
folding enthalpy [1]: -20 kcal/mol | Tm [2]: 46.6 °C

GAACGCGAAAGCGGGTTC ((((((....)))..)))
folding enthalpy [1]: -11.9 kcal/mol | Tm [2]: 47.1 °C

GATCTAGGATTAGATC ((((((....))))))
folding enthalpy [1]: -29.1 kcal/mol | Tm [2]: 44.8 °C

GCGGTGCTCCGC ((((....))))
folding enthalpy [1]: -18.6 kcal/mol | Tm [2]: 56.1 °C

GGTGCGGCGAAAGCCACC (((..(((....))))))
folding enthalpy [1]: -14 kcal/mol | Tm [2]: 48.2 °C

GACACCGGAAACGGCGTC (((.(((....))).)))
folding enthalpy [1]: -43 kcal/mol | Tm [2]: 52.6 °C

GTTTGAGGAAACTCAAGC (.(((((....))))).)
folding enthalpy [1]: -25.1 kcal/mol | Tm [2]: 40.5 °C

GATCATGACATGATC ((((((...))))))
folding enthalpy [1]: -40.3 kcal/mol | Tm [2]: 49.7 °C

GGGCTTGAAAAAGCCC ((((((....))))))
folding enthalpy [1]: -35.8 kcal/mol | Tm [2]: 68.1 °C

GAGGAGGGAAACTTCCTC (((((.(....).)))))
folding enthalpy [1]: -25.6 kcal/mol | Tm [2]: 41.9 °C

GATCCAACTTGGATC ((((((...))))))
folding enthalpy [1]: -29 kcal/mol | Tm [2]: 51.2 °C

GTGCACGGAAACGTGTAC ((.((((....)))).))
folding enthalpy [1]: -41.8 kcal/mol | Tm [2]: 55.8 °C

GATCCAACCTTGGATC ((((((....))))))
folding enthalpy [1]: -51.5 kcal/mol | Tm [2]: 51.5 °C

GAACCTGGAAACAGGTCC (.(((((....))))).)
folding enthalpy [1]: -15.9 kcal/mol | Tm [2]: 40.9 °C

GAGTTGGGAAACCAGCTC (((.(((....))).)))
folding enthalpy [1]: -34.7 kcal/mol | Tm [2]: 48.9 °C

GATCTCAGGGAGATC ((((((...))))))
folding enthalpy [1]: -29.5 kcal/mol | Tm [2]: 54.5 °C

GAGTTTCCGAAAGGACTC (((..(((....))))))
folding enthalpy [1]: -13.3 kcal/mol | Tm [2]: 30 °C

GTAAACCGAAAGGTATAC (((.(((....))).)))
folding enthalpy [1]: -25.1 kcal/mol | Tm [2]: 40.5 °C

GGCTTCGAAAGAATAGCC ((((((....)))..)))
folding enthalpy [1]: -27.6 kcal/mol | Tm [2]: 45.3 °C

GGAAGAGCGAAAGCTTCC (((..(((....))))))
folding enthalpy [1]: -16.1 kcal/mol | Tm [2]: 43.8 °C

GTGCTGCGAAAGCAACAC (((.(((....))).)))
folding enthalpy [1]: -33.8 kcal/mol | Tm [2]: 56.5 °C

GTGATGACGAAAGTCCAC (((..(((....))))))
folding enthalpy [1]: -18.4 kcal/mol | Tm [2]: 35.1 °C

GATCACACGGTGATC ((((((...))))))
folding enthalpy [1]: -37.5 kcal/mol | Tm [2]: 60.5 °C

GCCTGGCGAAAGCCCAGC ((..(((....)))..))
folding enthalpy [1]: -10.9 kcal/mol | Tm [2]: 47.3 °C

GATCGGCGGCCGATC ((((((...))))))
folding enthalpy [1]: -49.3 kcal/mol | Tm [2]: 58.1 °C

GCCGGGCGAAAGCGCCGC ((.(.((....)).).))
folding enthalpy [1]: -11.5 kcal/mol | Tm [2]: 48.7 °C

GGTAGCGGAAACGTTGCC ((.(.((....)).).))
folding enthalpy [1]: -25.2 kcal/mol | Tm [2]: 39.3 °C

GATCGCAGTTGCGATC ((((((....))))))
folding enthalpy [1]: -41.1 kcal/mol | Tm [2]: 68.6 °C

GCGGGGGGAAACCCCCAC (.(((((....))))).)
folding enthalpy [1]: -11.2 kcal/mol | Tm [2]: 46 °C

GATCATAATGATGATC ((((((....))))))
folding enthalpy [1]: -29.9 kcal/mol | Tm [2]: 45.6 °C

GGGAACGAAAGTTAACCC ((((((....)))..)))
folding enthalpy [1]: -19.8 kcal/mol | Tm [2]: 35.1 °C

GCAGAGCGAAAGCGGTGC (((..((....))..)))
folding enthalpy [1]: -23.7 kcal/mol | Tm [2]: 63.5 °C

GAGTTACGAAAGTATCTC (((.(((....))).)))
folding enthalpy [1]: -26 kcal/mol | Tm [2]: 41.4 °C

GCGAATCATCGC ((((....))))
folding enthalpy [1]: -23.6 kcal/mol | Tm [2]: 47.6 °C

GTGAGTCCGAAAGGACAC (((..(((....))))))
folding enthalpy [1]: -13.1 kcal/mol | Tm [2]: 49.6 °C

GTTACCCGAAAGGGCAAC (((.(((....))).)))
folding enthalpy [1]: -24.4 kcal/mol | Tm [2]: 47.3 °C

GTGCTAGGAAACTGGCAC ((((.((....)).))))
folding enthalpy [1]: -45.4 kcal/mol | Tm [2]: 53.5 °C

GATCCTGCTCAGGATC ((((((....))))))
folding enthalpy [1]: -48.1 kcal/mol | Tm [2]: 55.2 °C

GGTGCACGAAAGTGAACC (((.(((....))).)))
folding enthalpy [1]: -35.3 kcal/mol | Tm [2]: 61.4 °C

GGTTGGGAAACCAACC ((((((....))))))
folding enthalpy [1]: -42.9 kcal/mol | Tm [2]: 60.4 °C

GTAAGCGAAAGCTTATAC ((((((....)))..)))
folding enthalpy [1]: -12.2 kcal/mol | Tm [2]: 39.1 °C

GATCTTCTGAAAGATC ((((((....))))))
folding enthalpy [1]: -25.4 kcal/mol | Tm [2]: 42.1 °C

GCGTCCTCGAAAGAGCGC (((..(((....))))))
folding enthalpy [1]: -24.9 kcal/mol | Tm [2]: 48.4 °C

GTCACTACGAAAGTAGAC (((..(((....))))))
folding enthalpy [1]: -10.2 kcal/mol | Tm [2]: 28.3 °C

GGTGTAGCGAAAGCTACC (((..(((....))))))
folding enthalpy [1]: -9.3 kcal/mol | Tm [2]: 49.1 °C

GATCATACTATGATC ((((((...))))))
folding enthalpy [1]: -35.7 kcal/mol | Tm [2]: 48.1 °C

GATCTACATGTAGATC ((((((....))))))
folding enthalpy [1]: -45.9 kcal/mol | Tm [2]: 52.5 °C

GAAATCCGAAAGGAATTC (((.(((....))).)))
folding enthalpy [1]: -28.1 kcal/mol | Tm [2]: 40.9 °C

GATGACGAAAGTCAGATC ((((((....)))..)))
folding enthalpy [1]: -17.8 kcal/mol | Tm [2]: 52.1 °C

GTGGGTTCGAAAGAACAC (((..(((....))))))
folding enthalpy [1]: -27 kcal/mol | Tm [2]: 57.4 °C

GGGTTGGGAAACCAGTCC ((..(((....)))..))
folding enthalpy [1]: -16.4 kcal/mol | Tm [2]: 38 °C

GGGTCAGGAAACTAACCC ((((.((....)).))))
folding enthalpy [1]: -25.4 kcal/mol | Tm [2]: 38.2 °C

CGGATGCGGAAACGCCCG (((..(((....))))))
folding enthalpy [1]: -23.4 kcal/mol | Tm [2]: 46.9 °C

GATCTGAGTCCAGATC ((((((....))))))
folding enthalpy [1]: -30 kcal/mol | Tm [2]: 46.7 °C

GGCGGGGGAAACTCCGCC (((((.(....).)))))
folding enthalpy [1]: -38 kcal/mol | Tm [2]: 67.7 °C

GTATAGACGAAAGTCTAC (((..(((....))))))
folding enthalpy [1]: -10.5 kcal/mol | Tm [2]: 33.5 °C

GGACACCGAAAGGTTCC (((.(((....))))))
folding enthalpy [1]: -25.6 kcal/mol | Tm [2]: 48.6 °C

GGCGTAGGAAACTGCGCC ((((.((....)).))))
folding enthalpy [1]: -48.8 kcal/mol | Tm [2]: 62.3 °C

GGCTGTGGAAACGTAGCC ((((..(....)..))))
folding enthalpy [1]: -29.9 kcal/mol | Tm [2]: 48.9 °C

GCCGCGCGAAAGCCCCGC ((.(.((....)).).))
folding enthalpy [1]: -7.57 kcal/mol | Tm [2]: 33.3 °C

TATGTGAAAACATA (((((....)))))
folding enthalpy [1]: -12.4 kcal/mol | Tm [2]: 35.3 °C

GGCAGCGAAAGCTATGCC ((((((....)))..)))
folding enthalpy [1]: -28.7 kcal/mol | Tm [2]: 55.3 °C

GTTTTAGGAAACTGAAAC ((((.((....)).))))
folding enthalpy [1]: -22.1 kcal/mol | Tm [2]: 35.2 °C

GCGTAGGGAAACCTACAC (.(((((....))))).)
folding enthalpy [1]: -14.5 kcal/mol | Tm [2]: 40.8 °C

GTTAGTGGAAACACCAAC (((.(((....))).)))
folding enthalpy [1]: -13.3 kcal/mol | Tm [2]: 29.3 °C

GGTTTAGGAAACTAAGCC ((.((((....)))).))
folding enthalpy [1]: -27.6 kcal/mol | Tm [2]: 39.8 °C

GTACTCGGAAACAAGTAC (((((.(....).)))))
folding enthalpy [1]: -23.4 kcal/mol | Tm [2]: 32.5 °C

TACCTGAAAAGGTA (((((....)))))
folding enthalpy [1]: -14.8 kcal/mol | Tm [2]: 41.3 °C

GCGAGTCTTCGC ((((....))))
folding enthalpy [1]: -26.2 kcal/mol | Tm [2]: 57.2 °C

GTCTACGGAAACGCAGAC ((((.((....)).))))
folding enthalpy [1]: -35 kcal/mol | Tm [2]: 45.1 °C

GCACGCCGAAAGGCATGC (((.(((....))).)))
folding enthalpy [1]: -28 kcal/mol | Tm [2]: 60.5 °C

GTGCTCCGAAAGGACAC (((.(((....))))))
folding enthalpy [1]: -27.4 kcal/mol | Tm [2]: 51.9 °C

GATCGATATGTCGATC ((((((....))))))
folding enthalpy [1]: -41.9 kcal/mol | Tm [2]: 55 °C

GACGCCGAAAGGCTGGTC ((((((....)))..)))
folding enthalpy [1]: -16.1 kcal/mol | Tm [2]: 48 °C

GATCGTATAGACGATC ((((((....))))))
folding enthalpy [1]: -38.1 kcal/mol | Tm [2]: 53 °C

GTCAGCGGAAACGTTGAC ((((.((....)).))))
folding enthalpy [1]: -43.5 kcal/mol | Tm [2]: 52.9 °C

GCTCGGCGAAAGCCTCGC ((..(((....)))..))
folding enthalpy [1]: -14.4 kcal/mol | Tm [2]: 48.7 °C

GGATGGCGAAAGCCTTCC (((.(((....))).)))
folding enthalpy [1]: -24.3 kcal/mol | Tm [2]: 56.6 °C

GACCGAGGAAACTCGGCC (.(((((....))))).)
folding enthalpy [1]: -15.1 kcal/mol | Tm [2]: 46.6 °C

GCGACGCGAAAGCTTGGC ((.(.((....)).).))
folding enthalpy [1]: -10.3 kcal/mol | Tm [2]: 37.2 °C

GCTCTACGAAAGTATAGC (((.(((....))).)))
folding enthalpy [1]: -29.7 kcal/mol | Tm [2]: 42.5 °C

GATCTATCTGTAGATC ((((((....))))))
folding enthalpy [1]: -33.9 kcal/mol | Tm [2]: 42.9 °C

GCATGGCGAAAGCTGTGC (((..((....))..)))
folding enthalpy [1]: -31.6 kcal/mol | Tm [2]: 59.9 °C

From the array DNA melting data of Ke et al. (doi:10.1101/2024.01.08.574731)
